Measured values from the RNAGym collection of RNA variant scans (doi:10.1126/science.aae0568).
Variants at the floor of the assay were thinned out.

B1: tRNA (parent)
chain: GUUCCGUUGGCGUAAUGGUAACGCGUCUCCCUCCUAAGGAGAAGACUGCGGGUUCGAGUCCCGUACGGAACG

Variants of: B1
Test: yeast fitness relative to wild type (ratio to wild type); higher = fitter; tRNA-Arg(CCU), competitive growth, 37 C, YPD
Outline: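 Start and end populations of a pooled competition were compared by 100-nucleotide paired-end sequencing of gene amplicons. The Saccharomyces cerevisiae strains carried tRNA-Arg(CCU) gene variants at the native genomic locus, synthesised with a 3% per-site mutation rate at 69 sites, and competed in YPD at 37°C for 24 hours in six parallel replicates. Darwinian fitness relative to wild type was based on the change in genotype frequencies. Genotypes required ≥ 100 starting reads, and estimates < 0.5 were set to 0.5.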

| Variant | yeast fitness |
| --- | --- |
| GUUCCGUUGGCGUAAUGGUAACGCGUCUCCUUUCUAGGGAGAAGACUGCGGGUUCGAGACCCGGACGGAACG [C31U C33U A37G U59A U64G] | 0.525 |
| GUUCCGUUGGCGUAAUGGUAACGCGUCUCCUUCCUAAGGAGAAGACUGCGGGUUCGAGUGCCGUACGGAACG [C31U C60G] | 0.696 |
| GUUCCGUUGGCGUAAUGGUAACGCGUCUCCUUCCUAAGGAGAAGACUGCGGGUUCGAGUACCGUACGGAACG [C31U C60A] | 0.563 |
| GUUCCGUUGGCGUAAUGGUAACGCGUCUCCUUCCUAAGGAGAAGACUGGGGGUUCGAGUACCGUACGGAACG [C31U C49G C60A] | ≤ 0.5 |
| GUUCCGUUGGCGUAAUGGUAACGCGUCUCCUUCCUAAGGAGAUGACUACGGGAUCGAGUCCUGUACGGAACG [C31U A43U G48A U53A C62U] | ≤ 0.5 |
| GUUCCGUUGGCGUAAUGGUAACGCGUCUCCUUCCUAAGGAGAAGACUGGGGGUUCGAGUCACGUACGGAACG [C31U C49G C61A] | ≤ 0.5 |
| GUUCCGUUGGCGUAAUGGUAACGCGUCUCCUUACUAAGGAGAAGACUGCGGGUUCGAGUCCCGUACGGUACG [C31U C33A A69U] | ≤ 0.5 |
| GUUCCGUUGGCGUAAUGGUAACGCGUCUCCUUUCUAAGGAGCAGACUGUGGGUUCGAGUCCCGUACGGAACG [C31U C33U A42C C49U] | ≤ 0.5 |
| GUUCCGUUGGCGUAAUGGUAACGCGUCUCCUUCCUAAGGAGAAGAAUGCGGGUUCGACUCCCGUACGGAACG [C31U C46A G58C] | 0.645 |
| GUUCCGUUGGCGUAAUGGUAACGCGUCUCCUUCCUAAGGAGAAGACUGCGGGUUCGAGUCUCGUAAGGAACG [C31U C61U C66A] | ≤ 0.5 |
| GUUCCGUUGGCGUAAUGGUAACGCGUCUCCUUCCUAAGGAGAAGACUGCGGGUUCGAGUACCGUACGGUACG [C31U C60A A69U] | 0.506 |
| GUUCCGUUGGCGUAAUGGUAACGCGUCUCCUUCCUAAGGAGAGGACUGCGGGCUCGAGUCCCGUACGGAACG [C31U A43G U53C] | 0.513 |
| GUUCCGUUGGCGUAAUGGUAACGCGUCUCCUUCCUAAGGAGAAGUGUGCGGGUUCGAGUCCCGUACGGAACG [C31U A45U C46G] | 0.94 |
| GUUCCGUUGGCGUAAUGGUAACGCGUCUCCUUCCUAAGGAGAAGACUGGGGGUUCGAGUCCCGUACGGCACG [C31U C49G A69C] | 0.636 |
| GUUCCGUUGGCGUAAUGGUAACGCGUCUCCUUCCUAAGGAGAAGACUGCGGGUUCGAGUCCCGUUCGGAACG [C31U A65U] | 0.955 |
| GUUCCGUUGGCGUAAUGGUAACGCGUCUCCUUCCUAAGGAGAUGACUACGGGUUCGUGUCCCGUACCGAACG [C31U A43U G48A A57U G67C] | ≤ 0.5 |
| GUUCCGUUGGCGUAAUGGUAACGCGUCUCCUUGCUAAGGAGAAGACUGCGGGUUCGAGUCCCGUCCGAUACG [C31U C33G A65C G68A A69U] | ≤ 0.5 |
| GUUCCGUUGGCGUAAUGGUAACGCGUCUCCUUCCUAAGGAGAAGACUGCGGGUUGGAGACCCGUACGGAACG [C31U C55G U59A] | ≤ 0.5 |
| GUUCCGUUGGCGUAAUGGUAACGCGUCUCCUUCAUGACGAGAAGACUGCGAGUUCGAGUCCCGUACGGAACG [C31U C34A A36G G38C G51A] | ≤ 0.5 |

| Variant | yeast fitness |
| --- | --- |
| GUUCCGUUGGCGUAAUGGUAACGCGUCUCCUUCCUAAGGAGAAGUCUGCGGGUUUGAGUCCCGUACGGAACG [C31U A45U C55U] | ≤ 0.5 |
| GUUCCGUUGGCGUAAUGGUAACGCGUCUCCUUCCUAAGGAGAAGAUUGCGAGUUCGAGUCCCGUCCGGAACG [C31U C46U G51A A65C] | 0.643 |
| GUUCCGUUGGCGUAAUGGUAACGCGUCUCCUUCCUAAGGAGAAGGCUGCGGGUUCGAGUCCCGUACGGAACG [C31U A45G] | 0.932 |
| GUUCCGUUGGCGUAAUGGUAACGCGUCUCCUUCCUAAGGAGAAGACUGCGGGUUCGAGUCACGUACGGUACG [C31U C61A A69U] | 0.633 |
| GUUCCGUUGGCGUAAUGGUAACGCGUCUCCUUCCUAAGGAGAAGACUGCGGGUUCGAGUCACGUACGGCACG [C31U C61A A69C] | 0.597 |
| GUUCCGUUGGCGUAAUGGUAACGCGUCUCCUUCCUAAGGAGAAGACUGCGGGUUGGAGUCCCGUACGGAACG [C31U C55G] | 0.629 |
| GUUCCGUUGGCGUAAUGGUAACGCGUCUCCUUCCUAAGGAGAAGACUGCGGGUUUGAGUCCCGUACGGAACG [C31U C55U] | 0.72 |
| GUUCCGUUGGCGUAAUGGUAACGCGUCUCCUUCCUAAGGAGAAGAGUGCGGGUUUGAGUCCCGUACGGAACG [C31U C46G C55U] | 0.542 |
| GUUCCGUUGGCGUAAUGGUAACGCGUCUCCUUACUAAGGAGAAGACUGCGGGUUCGAGUCCUGUACGGAACG [C31U C33A C62U] | ≤ 0.5 |
| GUUCCGUUGGCGUAAUGGUAACGCGUCUCCUUCCUAAGGAGAUGACUACGGGAUCGAGUCCCGUACGGAACG [C31U A43U G48A U53A] | 0.587 |
| GUUCCGUUGGCGUAAUGGUAACGCGUCUCCUUCCUAAGGAGAAGAGUGCGGGUUCGAGUCCCGUACGGUACG [C31U C46G A69U] | 0.731 |
| GUUCCGUUGGCGUAAUGGUAACGCGUCUCCUUCCUAAGGAGAAGACUGCGGGUUCGAGUCACGUACGGAACG [C31U C61A] | 0.726 |
| GUUCCGUUGGCGUAAUGGUAACGCGUCUCCUUCCUAAGGAGAAGACUGCGGGUUCGAGUCUCGUACGGAACG [C31U C61U] | 0.93 |
| GUUCCGUUGGCGUAAUGGUAACGCGUCUCCUUCCUAAGGAGAAGACUGCGGGUUCGAGUCGCGUACGGAACG [C31U C61G] | 0.707 |
| GUUCCGUUGGCGUAAUGGUAACGCGUCUCCUUGCUAAGGAGAAGACUGCGGGUUCGAGUCACGUACGGAACG [C31U C33G C61A] | 0.65 |
| GUUCCGUUGGCGUAAUGGUAACGCGUCUCCUUCCUAAGGAGAAGACUGCGGGUUCGAGUCCCGUUCGUAACG [C31U A65U G68U] | 0.699 |
| GUUCCGUUGGCGUAAUGGUAACGCGUCUCCUUCCUAAGGAGAAGAAUGCGGGUUCGAGUCCCGUCCGGAACG [C31U C46A A65C] | 0.73 |
| GUUCCGUUGGCGUAAUGGUAACGCGUCUCCUUCCUAAGGAGUAGACUGCGGGUUCGAGUCCCGUACGGAUCG [C31U A42U A70U] | 1.14 |
| GUUCCGUUGGCGUAAUGGUAACGCGUCUCCUUGCUAAGGAGAAGACUGAGAGUUCGAGUCCCGUACGGAACG [C31U C33G C49A G51A] | 0.563 |
